ChEMBL document CHEMBL3425408, “Design, synthesis, in vitro, and in vivo anticancer and antiangiogenic activity of novel 3-arylaminobenzofuran derivatives targeting the colchicine site on tubulin” (J Med Chem, 2015)
Calls of active or inactive are those of the source. The calls are words filed in the database; no cut-off is given here.

Tests used:
HeLa [1] = assay: Antiproliferative activity against human HeLa cells after 72 hrs by (3-(4,5-dimethylthiazol-2-yl)-2,5-diphenyltetrazolium bromide test; type: functional, cell-based
PBL [2] = assay: Cytotoxicity against human resting PBL cells after 72 hrs by MTT assay; type: cell-based
Summary of the method: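 Resting PBLs from healthy donors separated on a Lymphoprep gradient and incubated overnight in RPMI-1640 with 10% FBS. Nonadherent cells resuspended at 5 × 10^5 cells/mL without PHA and exposed to compound for 72 h. Viability read by MTT. […] Three experiments.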

A549 = assay: Antiproliferative activity against human A549 cells after 72 hrs by (3-(4,5-dimethylthiazol-2-yl)-2,5-diphenyltetrazolium bromide test; type: functional, cell-based; details: A549, 72 h
[3] = Antiproliferative activity against human RS4:11 cells after 72 hrs by (3-(4,5-dimethylthiazol-2-yl)-2,5-diphenyltetrazolium bromide test; type: functional, cell-based; details: RS4-11, 72 h
Summary of the method: (§1)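 Jurkat, RS4;11 and HL-60 cells grown in RPMI-1640; MCF-7, A549, HeLa and HT-29 cells grown in DMEM; both media with 10% FBS and penicillin/streptomycin. 8 × 10^3 cells per well were preincubated 18 h at 37 °C, 5% CO2, then exposed 72 h to a concentration range (DMSO ≤0.25%). Read-out was MTT; IC50 was taken against cells given the maximum DMSO. Mean ± SE of at least three experiments.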

MCF7 = assay: Antiproliferative activity against human MCF7 cells after 72 hrs by (3-(4,5-dimethylthiazol-2-yl)-2,5-diphenyltetrazolium bromide test; type: functional, cell-based; details: MCF7, 72 h
[4] = Antiproliferative activity against human HL60 cells after 72 hrs by (3-(4,5-dimethylthiazol-2-yl)-2,5-diphenyltetrazolium bromide test; type: functional, cell-based; details: HL-60, 72 h; summary of the method: as §1
PBL [5] = assay: Cytotoxicity against human PHA-stimulated PBL cells after 72 hrs by MTT assay; type: cell-based
Summary of the method: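 PBLs came from healthy donors by Lymphoprep gradient, were washed and left overnight in RPMI-1640 with 10% FBS. Nonadherent cells at 5 × 10^5 cells/mL were stimulated with 2.5 μg/mL PHA and given a range of concentrations for 72 h. […] Mean ± SEM of three experiments.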

HUVEC = assay: Cytotoxicity against human HUVEC cells after 72 hrs by MTT assay; type: cell-based
Summary of the method: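 HUVECs were isolated from umbilical cord veins, kept in M200 with low-serum growth supplement and used at passages 1–6. […] Mean ± SEM of three separate experiments.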

Tubulin = Tubulin (Bos taurus, UniProt Q6B856+Q862L2+Q862F3); assay: Inhibition of bovine brain tubulin assembly after 20 mins incubation by spectrophotometric analysis
Summary of the method: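 Bovine brain tubulin (10 μM) was preincubated with varying compound concentrations in glutamate buffer at 30 °C, then chilled to 0 °C. GTP was added to 0.4 mM final and the mixture warmed to 30 °C in cuvettes.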

Tubulin (Bos taurus) = Tubulin (Bos taurus) (UniProt Q6B856+Q862L2+Q862F3); assay: Displacement of [3H]colchicine from bovine brain tubulin at 5 uM after 20 mins by scintillation counting analysis
Summary of the method: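 Reaction mixtures held 1 μM tubulin, 5 μM [3H]colchicine and 5 μM test compound. Inhibition of radiolabelled colchicine binding was reported as percent inhibition.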

Jurkat = assay: Induction of cell cycle arrest in human Jurkat cells assessed as cell arrest at G2/M phase after 24 hrs by propidium iodide based flow cytometric analysis; type: functional
Summary of the method: (§2)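 HeLa or Jurkat cells (5 × 10^5) treated 24 h. Cells fixed in ice-cold 70% ethanol, lysed with RNase A and 0.1% Triton X-100, and stained with propidium iodide. DNA content analyzed by flow cytometry to give cell-cycle phase distribution.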

HeLa [6] = assay: Induction of cells cycle arrest in human HeLa cells assessed as cell arrest at G2/M phase at > 60 nM after 24 hrs by propidium iodide based flow cytometric analysis; type: functional; summary of the method: as §2
HeLa [7] = assay: Induction of cell cycle arrest in human HeLa cells assessed as increase in cyclin B expression at 100 nM after 24 hrs by Western blot analysis; type: functional, cell-based
Summary of the method: (§3)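 HeLa cells treated 24 or 48 h. Lysates cleared at 15000g, and 10 μg protein run on 7.5–15% SDS-PAGE and blotted to PVDF. Membranes blocked in 5% BSA and probed for cyclin B, p-cdc2 Tyr15 and cdc25c, then detected with peroxidase secondary and ECL. Blots stripped and reprobed for β-actin as loading control.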

HeLa [8] = assay: Induction of cell cycle arrest in human HeLa cells assessed as decrease in cyclin B expression at 100 to 250 nM after 48 hrs by Western blot analysis; type: functional, cell-based; summary of the method: as §3
HeLa [9] = assay: Induction of cell cycle arrest in human HeLa cells assessed as increase in p-cdc2 Tyr15 expression at 250 nM after 24 hrs by Western blot analysis; type: functional, cell-based; summary of the method: as §3
HeLa [10] = assay: Effect on phosphatase cdc25 expression in human HeLa cells at 100 to 250 nM after 24 to 48 hrs by Western blot analysis; type: functional, cell-based; summary of the method: as §3
HeLa [11] = assay: Induction of apoptosis in human HeLa cells assessed as accumulation of annexin-V positive cells after 24 to 48 hrs by annexin-V-FITC/PI based flow cytometry; type: functional, cell-based
Summary of the method: (§4)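 HeLa cells treated 24 or 48 h, then double-stained with annexin V-FITC and PI. Surface phosphatidylserine exposure measured by flow cytometry.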

HeLa [12] = assay: Induction of apoptosis in human HeLa cells assessed as accumulation of annexin-V positive cells after at 100 to […] by annexin-V-FITC/PI based flow cytometry; type: functional, cell-based; details: TDE = time-dependent effect; summary of the method: as §4
HeLa [13] = assay: Induction of apoptosis in human HeLa cells assessed as increase in proportion of cells with depolarized mitochondria at 100 to […] by JC1 staining based flow cytometry; type: functional, cell-based
Summary of the method: (§5)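 HeLa cells treated 24 or 48 h, then stained with JC-1. Cells with depolarized mitochondria quantified by flow cytometry. Three independent experiments.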

HeLa [14] = assay: Induction of apoptosis in human HeLa cells assessed as increase in proportion of cells with depolarized mitochondria after 24 to 48 hrs by JC1 staining based flow cytometry; type: functional, cell-based; details: TDE = time-dependent effect; summary of the method: as §5
HeLa [15] = assay: Induction of apoptosis in human HeLa cells assessed as caspase 3 activation at 100 to […] by Western blot analysis; type: functional, cell-based; details: TDE = time-dependent effect
Summary of the method: (§6)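 HeLa lysates prepared after the indicated times. 10 μg protein separated by SDS-PAGE on PVDF blots. Primary antibodies (2 h, room temperature) against PARP, caspase-3, cleaved caspase-9, Bcl-2 and Mcl-1, then peroxidase secondary with ECL detection. β-Actin reprobe used as loading control.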

HeLa [16] = assay: Induction of apoptosis in human HeLa cells assessed as caspase 9 activation after 24 to 48 hrs by Western blot analysis; type: functional, cell-based; summary of the method: as §6
HeLa [17] = assay: Induction of apoptosis in human HeLa cells assessed as reduction in Bcl2 expression at 100 to 250 nM after 48 hrs by Western blotting analysis
HeLa [18] = assay: Induction of apoptosis in human HeLa cells assessed as increase in Mcl-1 expression at 100 to 250 nM after 24 hrs by Western blotting analysis
HeLa [19] = assay: Induction of apoptosis in human HeLa cells assessed as reduction in Mcl-1 expression at 100 to 250 nM after 48 hrs by Western blotting analysis

Compound | IC50 (HeLa [1]) [nM] | IC50 (PBL [2]) [nM] | IC50 (A549) [nM] | IC50 [3] [nM] | IC50 (MCF7) [nM] | IC50 [4] [nM] | IC50 (PBL [5]) [nM] | IC50 (HUVEC) [nM] | IC50 (Tubulin) [nM] | inhibition (Tubulin (Bos taurus)) [%] | Activity (Jurkat) | Activity (HeLa [6]) [%] | Activity (HeLa [7]) | Activity (HeLa [8]) | Activity (HeLa [9]) | Activity (HeLa [10]) | Activity (HeLa [11]) | Activity (HeLa [12]) | Activity (HeLa [13]) | Activity (HeLa [14]) | also measured
CCOC(=O)c1oc2cc(OC)ccc2c1Nc1cc(OC)c(OC)c(OC)c1 | 13 | > 10000 | 36 | 100 | 25 | 24 | 6300 | 220 | 1500 | 74 | Dose-dependent effect | >70 | Active | Active | Active | inactive | Dose-dependent effect | tde | Dose-dependent effect | tde | Activity (HeLa [15]): tde; Activity (HeLa [16]): Dose-dependent effect; Activity (HeLa [17]): Active; Activity (HeLa [18]): inactive; Activity (HeLa [19]): Active
COC(=O)c1oc2cc(OC)ccc2c1Nc1cc(OC)c(OC)c(OC)c1 | 2 | > 10000 | 9 | 0.3 | 27 | 5 | > 10000 | 750 | 1100 | 83 | Dose-dependent effect | >70 | Active | Active | Active | inactive | Dose-dependent effect | tde | Dose-dependent effect | tde | Activity (HeLa [15]): tde; Activity (HeLa [16]): Dose-dependent effect; Activity (HeLa [17]): Active; Activity (HeLa [18]): Active; Activity (HeLa [19]): Active
